Screening data (PubChem)
Compounds with a hit are over-represented: about 1.8% of the library has one in this group of screens.
M5 antag – CHRM5 antagonism in calcium assay. CHO-hM5 cells, Fluo-8 calcium fluorescence, ACh EC80. inhibition, % at 3 µM. 0.59% of 360,000 active;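 active = inhibition above a per-plate cutoff, the mean of that plate's test compounds plus 3 SD, cut at about 27% in these data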;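 note: 0% = acetylcholine EC80 with DMSO and 100% = DMSO without agonist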
CHRM4 PAM – potentiates acetylcholine response at human M4 receptor | AID 624126 | 0.4% of 360,000 active | activation, % at 3 µM | CHO-K1 hM4/Gqi5, Fluo-8 calcium fluorescence, ACh EC20; 0% = ACh EC20, 100% = maximal ACh | P08173;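 active = activation above its plate's cutoff, the mean activation of sample wells plus 3 SD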
Target sequence (P08173 whole entry, looked up): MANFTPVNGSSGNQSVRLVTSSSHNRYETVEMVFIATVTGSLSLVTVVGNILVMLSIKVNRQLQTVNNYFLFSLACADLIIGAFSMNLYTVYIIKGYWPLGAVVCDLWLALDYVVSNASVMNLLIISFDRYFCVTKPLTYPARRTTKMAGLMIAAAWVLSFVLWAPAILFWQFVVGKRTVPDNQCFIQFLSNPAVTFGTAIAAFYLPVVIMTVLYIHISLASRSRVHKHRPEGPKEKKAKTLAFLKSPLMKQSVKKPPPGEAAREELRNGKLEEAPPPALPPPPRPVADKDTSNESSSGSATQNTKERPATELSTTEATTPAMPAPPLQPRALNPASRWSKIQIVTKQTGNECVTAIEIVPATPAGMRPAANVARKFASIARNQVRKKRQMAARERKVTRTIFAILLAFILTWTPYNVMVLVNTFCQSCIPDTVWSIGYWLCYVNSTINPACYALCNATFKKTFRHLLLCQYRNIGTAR
M5 PAM – CHRM5 positive allosteric modulation. P08912. CHO-K1 hM5, Fluo-8 calcium, ACh EC20 PAM; 0% = ACh EC20, 100% = ACh EC100. activation, % at 3 µM. 0.3% of 360,000 active. AID 624038;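 active = activation above the run cutoff, the mean activation of all test compounds plus 3 SD, cut at about 18% in these data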
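system = human M5 receptor in CHO-K1 cells | reagent = EC20 acetylcholine as agonist stimulus | compound dosing = single-point, 3 µM nominal | incubation = Fluo-8 loading 80 min at 37 °C plus 30 min room temperature | detection = Fluo-8 calcium dye fluorescence, kinetic read | benchmarks = low control EC20 acetylcholine (0%), high control EC100 acetylcholine (100%)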
M5 ag – CHRM5 agonism in calcium assay | P08912 | CHO-K1 hM5 cells, Fluo-8 calcium fluorescence; 0% DMSO wells, 100% maximal acetylcholine response | activation, % at 3 µM | 0.19% of 360,000 active;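 active = activation above the run's mean over test compounds plus 3 SD, cut at about 23% in these data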;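 note: signal is peak over basal fluorescence ratio across the kinetic read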
CHRM4 agonist – agonists of human muscarinic M4 receptor (CHRM4); P08173; CHO-K1 hM4/Gqi5, Fluo-8 calcium fluorescence; vehicle 0%, full acetylcholine response 100%; activation, % at 3 µM; 0.14% of 360,000 active; AID 624127;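 active = activation above the run mean over all test wells plus 3 SD, cut at about 32% in these data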;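 note: peak over basal fluorescence ratio per well then scaled between controls; 0% = DMSO wells and 100% = acetylcholine at EC100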
CHRM4 antagonist – blocks acetylcholine activation of human M4 receptor | CHO-hM4 cells, ACh EC80, Fluo-8 calcium fluorescence | inhibition, % at 3 µM | 0.73% of 360,000 active | AID 624125;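 active = inhibition above its plate's cutoff, the mean inhibition of sample wells plus 3 SD, cut at about 27% in these data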;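 note: 0% = acetylcholine EC80 with DMSO and 100% = DMSO without agonist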
* = called active by the depositor.

SMILES	M5 antag	CHRM4 PAM	M5 PAM	M5 ag	CHRM4 agonist	CHRM4 antagonist
O=C(Nc1ccccc1C(=O)O)c1ccc(Br)o1	-6	-5	-2	2	-1	-7
CCOCCn1cnc2sc(C(=O)NCCCN3CCOCC3)c(C)c2c1=O	-2	1	2	-2	-2	-1
CC(C)Cn1c(-c2csc3c2CCCC3)n[nH]c1=S	15	-16	-23	-8	-2	30*
COc1ccc(C(O)c2nc(-c3ccc(N(C)C)cc3)cs2)cc1 (centres undefined)	2	-14	-11	13	38*	9
CCOC(=O)N1CCN(C(=O)C[C@@H]2C[C@@]3(C(=O)OC)CC(C)(C)CC=C3N(CCc3ccc(OC)c(OC)c3)C2=O)CC1	0	-1	1	6	6	1
CC1CCCCC12NC(=O)N(CC(=O)Nc1ccccc1-c1ccccc1)C2=O (centres undefined)	0	2	-2	6	2	2
O=c1cccc(-c2cccc3ccccc23)o1	-9	4	1	0	1	-1
O=C(OCC(=O)N1CCc2ccccc21)C1=COCCO1	-9	29*	6	2	-1	10
Cn1c(SCC(=O)Nc2ccc3c(c2)CCC3)nnc1C1CC1	-2	3	-6	-3	3	-20
CC(=O)c1cccc(NC(=O)c2cccc(S(=O)(=O)N3CCOCC3)c2)c1	5	-1	-2	-1	3	5
Cc1cccc(CSc2nncc(=O)[nH]2)c1	-5	15*	-4	1	1	-14
CN1C(=O)CSC1=Nc1cccc(C(=O)O)c1	6	0	3	-4	2	4
Cc1c(C(=O)Nc2ccc3c(c2)OCCO3)sc2nc(-c3ccccc3)cn12	28*	-11	-25	6	30	34*
Cc1ccccc1-c1nc(CS(=O)CC(=O)NCc2ccc3c(c2)OCO3)c(C)o1 (centres undefined)	26	-1	-11	-5	6	2
CCCS(=O)(=O)n1nc(-c2ccc(C)cc2)cc1N	5	-3	-5	-2	-1	-5
CCCCCCCCCCn1ccc(=N)cc1	14	-14	-18	-18	1	38*
NC(=O)c1ccsc1NC(=O)COC(=O)c1ccc(Cl)cc1	15	-11	-28	7	26	11
COc1ccc(F)cc1S(=O)(=O)n1nnc2ccccc21	-1	22*	16	-10	1	-18
c1ccc(Nc2cccc3ccccc23)cc1	1	4	-5	-1	-1	-18
CN(NC(=O)C(=O)NCc1ccco1)C(=O)Nc1ccc(Cl)cc1	37*	4	-20	11	18	8
CCNC(=O)CC1C(=O)N(CC)C(=S)N1NC(=O)c1ccccc1 (centres undefined)	29*	17*	28*	1	5	21
Cc1ccccc1C(OCCN(C(C)C)C(C)C)c1ccccc1 (centres undefined)	99*	-15	-19	-8	2	99*
O=[N+]([O-])c1cc2cccnc2c2ncccc12	-3	12*	0	2	1	-9
C[C@H](CO)N1C[C@H](C)[C@@H](CN(C)Cc2ccc(Oc3ccccc3)cc2)Oc2c(NC(=O)C3CC3)cccc2C1=O	0	-8	-8	-2	11	38*
NC(=O)c1ccsc1NC(=O)COC(=O)CSc1ccc(Cl)cc1	32*	-18	-20	4	16	16
SMILES	M5 antag	CHRM4 PAM	M5 PAM	M5 ag	CHRM4 agonist	CHRM4 antagonist
CCCCNc1c(-c2ccc(OC)c(Sc3ccc(OC)cc3)c2)nc2ccccn12	27*	-8	-31	-3	17	39*
Cc1c(Cc2ccccc2)sc(NC(=O)/C=C/c2cccc3ccccc23)c1C(N)=O	-4	8	-1	-3	1	-7
OCC[C@H]1C[C@H](O)[C@@H](O)[C@]2(Cc3ccccc3CCO2)O1	21	4	-10	0	2	3
O=C(NCCN1CCCC1)c1ccc(Cn2c(=S)[nH]c3ccc(Br)cc3c2=O)cc1	26	-13	-33	46*	6	1
CC(=O)Nc1csc2ccccc12	3	9	4	-1	2	1
CS(=O)(=O)Nc1ccc(C(=O)N2CCCCC2)cc1	-4	23*	-8	0	3	-3
CN(C)CC/C=C1/c2ccccc2Sc2c(O)cc(Cl)cc21	98*	-15	-16	-6	2	50*
O=C(Nc1cccc(C(F)(F)F)c1)C1Cc2c(-c3ccc(Cl)cc3)ccnc2O1 (centres undefined)	-5	17*	-1	1	1	-37
CS(=O)c1ccccc1-c1nc(-c2ccc([N+](=O)[O-])cc2)no1 (centres undefined)	-4	15	17	4	1	2
Cc1c(C2(O)CCCCC2)[nH]c2cnccc12	7	6	2	-11	2	-12
CC(C)C[C@@H](CN)NC(=O)c1nc[nH]c1C(=O)N[C@@H](C)C(=O)CNC[C@H](C)NC(=O)c1nc[nH]c1C(=O)N[C@@H](Cc1ccccc1)C(=O)O	-3	-2	1	1	1	1
CCCCN(CC(=O)Nc1c(C)cccc1CC)C(=O)SCC	-4	15	5	-3	0	-4
Fc1ccccc1COc1ccc(Br)cc1CNCc1ccncc1	15	-11	-22	2	19	37*
Cn1nnc2cc(C(=O)NC3CC3)ccc21	8	10	40*	0	0	11
Cc1nc(-c2nnc(-c3ccccc3)o2)c(C(F)(F)F)o1	14	-20	-20	0	13	29*
COCCNC(=O)/C(C#N)=C/c1c(N2CCCCCC2)nc2ccccn2c1=O	1	-16	-5	-4	0	99*
CCn1c(SCC(=O)N(Cc2ccccc2)C2CCS(=O)(=O)C2)nc2ccccc2c1=O (centres undefined)	-2	31*	1	0	-1	-6
